Most compounds without a hit are left out; they make up all but 3.5% or so of the library.
MrgX1 antag – blocks BAM8-22 activation of human MrgX1 receptor. Q96LB2. MRGX1-HEK293 calcium flux, Fluo-4, BAM8-22 antagonism; hits give low values. B-score at 10 µM. 310,000 compounds, 1.3% hits;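 active means calcium-response B-score plate-corrected more than 3 library SD below zero, starting fluorescence within 5 deviations, no agonist response on first addition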;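 further: peak minus trough fluorescence over baseline after final BAM8-22 challenge near maximal dose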
Target sequence (Q96LB2 whole entry, looked up): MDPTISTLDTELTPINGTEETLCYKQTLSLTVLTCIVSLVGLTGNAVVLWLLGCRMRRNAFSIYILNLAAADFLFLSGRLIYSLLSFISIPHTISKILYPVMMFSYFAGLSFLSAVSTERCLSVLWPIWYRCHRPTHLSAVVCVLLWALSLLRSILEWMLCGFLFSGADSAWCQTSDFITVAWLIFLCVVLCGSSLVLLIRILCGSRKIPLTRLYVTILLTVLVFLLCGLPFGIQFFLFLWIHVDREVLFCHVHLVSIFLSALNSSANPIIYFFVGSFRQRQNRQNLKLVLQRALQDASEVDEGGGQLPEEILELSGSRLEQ
MrgX1 allo act – allosterically activates human MrgX1 receptor signaling; Q96LB2; MrgX1-HEK293, Fluo-4 calcium flux, FDSS; hits give high values; B-score at 10 µM; 310,000 compounds, 0.63% hits;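 active means plate-corrected calcium response at least 3 library SD above typical, normal starting fluorescence, not activating the receptor alone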;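 further: compound read alongside a low EC10 to EC30 dose of BAM8-22 agonist; peak minus trough fluorescence over baseline measured at the second addition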
RGS4 block – inhibitors of human RGS4. B-score at 10 µM. HEK293 M3R/RGS4 inducible, Fluo-4 calcium flux; hits give high values; triggered by carbachol at its EC20. 310,000 compounds, 0.45% hits. P49798;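 active means B-score, a plate-corrected calcium signal, over three deviations above library mean, with baseline fluorescence within five deviations of library mean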;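 further: RGS4 expression induced by doxycycline in cells with stable M3 receptor; B-score is computed from the integrated fluorescence ratio over baseline after carbachol; higher B-score means a larger calcium signal and so more RGS4 inhibition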
Target sequence (P49798 whole entry, looked up): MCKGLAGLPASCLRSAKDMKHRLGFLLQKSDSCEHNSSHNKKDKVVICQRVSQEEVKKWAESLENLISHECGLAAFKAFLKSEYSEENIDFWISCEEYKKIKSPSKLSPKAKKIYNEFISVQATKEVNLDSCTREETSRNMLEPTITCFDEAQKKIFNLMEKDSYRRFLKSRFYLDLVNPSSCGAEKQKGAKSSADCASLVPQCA
MrgX1 agonist – agonists of human MrgX1 receptor; B-score at 10 µM; AID 588627; Q96LB2; 310,000 compounds, 0.44% hits; MrgX1-HEK293 cells, Fluo-4 calcium fluorescence, agonist mode; hits give high values;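 active means calcium response B-score plate-corrected fluorescence ratio at least 3 library SD, with starting fluorescence B-score inside 5 SD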
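Test system: HEK293 cells stably expressing human MrgX1 receptor; amount: 15,000 cells per well; doses: compound delivered in addition one of three; times: overnight plating before 1 h dye loading; detection: Fluo-4 NW calcium-flux fluorescence, kinetic read; read-out basis: B-scored fluorescence response ratio; controls: positive and negative controls per plate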
RGS4 pot – RGS4 potentiation or activation | B-score at 10 µM | HEK293 M3R/inducible RGS4, carbachol calcium flux Fluo4; hits give low values | 310,000 compounds, 0.92% hits;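 active means B-score of the integrated calcium signal more than 4 SD below the library mean, with starting fluorescence not abnormally high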;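 further: negative B-score means reduced calcium response which marks RGS4 activation or potentiation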
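Assay system: Inducible-RGS4 HEK293 cells carrying M3 receptor | Schedule: Compound preincubation 20 min at room temperature before agonist | Signal: Kinetic calcium fluorescence imaging with Fluo4-AM dye, 2 µM | Read-out basis: B score from integrated fluorescence ratio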
MrgX1 allo conf – confirmation of human MrgX1 receptor positive allosteric modulators | shares compounds with MrgX1 allo act | MrgX1-HEK293, Fluo-4 calcium fluorescence, FDSS | activation (ratio percentage), % at 10 µM | 1,200 compounds, 13% hits | AID 602413;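 active means ratio at least 3 SD above the weak peptide control, stable starting fluorescence, no direct agonism earlier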;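 further: compound followed by low BAM8-22 agonist challenge near EC20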
HEK293 Ca flux – MrgX1 antagonist counter-screen hit in parental HEK293 cells; shares compounds with MrgX1 antag; Fluo-4 calcium fluorescence, FDSS; fluorescence ratio F(max-min)/F0 at 10 µM; 4,000 compounds, 2% hits; AID 624111;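 active means duplicate-averaged calcium fluorescence ratio at least three times the standard deviation of buffer wells, a nonspecific response in parental cells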
HEK293 Ca counter – MrgX1 allosteric activator counter-screen hit in parental HEK293 cells; shares compounds with MrgX1 antag; parental HEK293 calcium flux, Fluo-4 fluorescence ratio; hits give high values; fluorescence ratio F(max-min)/F0 at 10 µM; 4,000 compounds, 0.4% hits; AID 624114;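 active means calcium fluorescence ratio, averaged over duplicates, at least 3 SD of the buffer-well ratio, meaning a nonspecific response in receptor-free cells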;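 further: untransfected parental HEK293 lacking MrgX1 used as counterscreen for MrgX1 allosteric activators; fluorescence change taken during the second addition on a kinetic imager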
HEK293 Ca cntr2 – counter-screen for MrgX1 activators: effect in parental HEK293 cells; shares compounds with MrgX1 antag; fluorescence ratio F(max-min)/F0 at 10 µM; AID 624115; Fluo-4 calcium fluorescence (FDSS); hits give high values; 4,000 compounds, 8.7% hits;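 active means calcium fluorescence ratio at least three times the spread of buffer wells, meaning a non-specific response in parental cells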
Active calls of the source: *.

`Cc1nc2scc(C)n2c(=O)c1S(=O)(=O)Nc1ccc(N2CCN(S(C)(=O)=O)CC2)cc1` gave MrgX1 antag inactive, MrgX1 allo act inactive, RGS4 block inactive, MrgX1 agonist inactive and RGS4 pot inactive.
`CC1Cc2ccccc2N1C(=O)C1CCCN(S(=O)(=O)c2cccc3cccnc23)C1` (stereo not given) gave MrgX1 antag inactive, MrgX1 allo act 8.9*, MrgX1 agonist inactive, MrgX1 allo conf 8.6%*, HEK293 Ca flux inactive, HEK293 Ca counter inactive and HEK293 Ca cntr2 inactive.
`CCN(CC)C(=O)C(=O)c1c(-c2ccccc2)[nH]c2ccccc12` gave MrgX1 antag inactive, MrgX1 allo act 15*, RGS4 block inactive, MrgX1 agonist inactive, RGS4 pot inactive, MrgX1 allo conf inactive, HEK293 Ca flux inactive, HEK293 Ca counter inactive and HEK293 Ca cntr2 inactive.
Screening O=C1CCCC/C1=C/NCc1ccc(F)cc1 returned MrgX1 antag inactive, MrgX1 allo act inactive, RGS4 block inactive, MrgX1 agonist inactive and RGS4 pot inactive.
CC(=O)Nc1sc(/C(C#N)=C\c2cccc(Cl)c2)nc1-c1ccc(C)cc1 was read as MrgX1 antag inactive, MrgX1 allo act 20*, RGS4 block inactive, MrgX1 agonist inactive, RGS4 pot inactive, MrgX1 allo conf inactive, HEK293 Ca flux 0.065*, HEK293 Ca counter inactive and HEK293 Ca cntr2 59*.
CS(=O)(=O)N1N=C(c2cccs2)CC1c1ccc(F)cc1 (stereo not given) was read as MrgX1 antag inactive, MrgX1 allo act 21*, RGS4 block inactive, MrgX1 agonist inactive, RGS4 pot inactive, MrgX1 allo conf inactive, HEK293 Ca flux inactive, HEK293 Ca counter inactive and HEK293 Ca cntr2 inactive.
For Cn1cccc1/C=N\NC(=O)C1COc2ccccc2O1 (stereo not given) the results were MrgX1 antag inactive, MrgX1 allo act inactive, RGS4 block inactive, MrgX1 agonist inactive and RGS4 pot inactive.
Cc1c(C=O)c2ccccn2c1C(=O)c1ccccc1 was read as MrgX1 antag inactive, MrgX1 allo act inactive, RGS4 block inactive, MrgX1 agonist inactive and RGS4 pot inactive.
For COc1cccc(CC(=O)Nc2ccccc2N2CCCC2)c1 the results were MrgX1 antag inactive, MrgX1 allo act 9.4*, RGS4 block inactive, MrgX1 agonist inactive, RGS4 pot inactive, MrgX1 allo conf inactive, HEK293 Ca flux inactive, HEK293 Ca counter inactive and HEK293 Ca cntr2 inactive.
`O=C1CCCN1CCCNCC(O)c1ccccc1` (stereo not given) gave MrgX1 antag inactive, MrgX1 allo act inactive, RGS4 block inactive, MrgX1 agonist inactive and RGS4 pot inactive.
CCOc1ccc(NC(=O)NC(=O)N(C(C)C)S(C)(=O)=O)cc1 was read as MrgX1 antag inactive, MrgX1 allo act 10*, RGS4 block inactive, MrgX1 agonist inactive, RGS4 pot inactive, MrgX1 allo conf inactive, HEK293 Ca flux inactive, HEK293 Ca counter inactive and HEK293 Ca cntr2 inactive.
For Cn1c(-c2sccc2OCc2ccc(Cl)cc2Cl)n[nH]c1=S the results were MrgX1 antag inactive, MrgX1 allo act 9.9*, RGS4 block inactive, MrgX1 agonist inactive, RGS4 pot inactive, MrgX1 allo conf inactive, HEK293 Ca flux inactive, HEK293 Ca counter inactive and HEK293 Ca cntr2 inactive.
Screening CC(C)OCCCNc1ccc(N2C(=O)CCCC2=O)cc1[N+](=O)[O-] returned MrgX1 antag inactive, MrgX1 allo act inactive, RGS4 block inactive, MrgX1 agonist inactive and RGS4 pot inactive.
`COc1cc(/C=C2\SC(=S)N(NS(=O)(=O)c3ccc(C)cc3)C2=O)cc(OC)c1OC` gave MrgX1 antag inactive, MrgX1 allo act inactive, RGS4 block inactive, MrgX1 agonist inactive and RGS4 pot inactive.
`O=c1c(-c2ccccc2)[n+]([O-])c2ccccc2n1O` gave MrgX1 antag inactive, MrgX1 allo act 21*, RGS4 block inactive, MrgX1 agonist inactive, RGS4 pot inactive, MrgX1 allo conf 12%*, HEK293 Ca flux inactive, HEK293 Ca counter inactive and HEK293 Ca cntr2 inactive.
Screening CC(C)CN1CCC(=O)N([C@H](COc2ccccc2)c2ccccc2)CC1 returned MrgX1 antag inactive, MrgX1 allo act inactive, RGS4 block inactive, MrgX1 agonist inactive and RGS4 pot inactive.
For N[C@@H](Cc1ccc(O)cc1)c1nnc([C@H](CC(=O)O)NC(=O)C2CCNCC2)o1 the results were MrgX1 antag inactive, MrgX1 allo act inactive, RGS4 block inactive, MrgX1 agonist inactive and RGS4 pot inactive.
Screening CCC(C)c1ccccc1NC(=S)NC(=O)c1ccco1 (stereo not given) returned MrgX1 antag inactive, MrgX1 allo act 7.4*, RGS4 block inactive, MrgX1 agonist inactive, RGS4 pot inactive, MrgX1 allo conf inactive, HEK293 Ca flux inactive, HEK293 Ca counter inactive and HEK293 Ca cntr2 inactive.
CCOC(=O)C1CCCN(C(=O)C(C)Oc2ccc(Cl)cc2Cl)C1 (stereo not given) was read as MrgX1 antag inactive, MrgX1 allo act inactive, RGS4 block inactive, MrgX1 agonist inactive and RGS4 pot inactive.
`CC(=O)Nc1ccc(NC(=O)c2ccccc2C)cc1` gave MrgX1 antag inactive, MrgX1 allo act inactive, RGS4 block inactive, MrgX1 agonist inactive and RGS4 pot inactive.
`CC1(C)c2ccccc2N(CC(N)=O)C12C=Cc1ccccc1O2` (stereo not given) gave MrgX1 antag inactive, MrgX1 allo act 6.8*, RGS4 block inactive, MrgX1 agonist inactive, RGS4 pot inactive, MrgX1 allo conf inactive, HEK293 Ca flux inactive, HEK293 Ca counter inactive and HEK293 Ca cntr2 inactive.
COc1ccccc1N(C(=O)c1ccco1)C(C(=O)NC1CCCC1)c1ccncc1 (stereo not given) was read as MrgX1 antag inactive, MrgX1 allo act inactive, RGS4 block inactive, MrgX1 agonist inactive and RGS4 pot inactive.

Bioassay records from PubChem BioAssay.
